In ChEMBL document CHEMBL3046951, “Volatile constituents from the leaves of Callicarpa japonica Thunb. and their antibacterial activities” (2004):

Experiments:
Type in all cases: functional
Listeria monocytogenes [1] = assay: Antimicrobial activity against Listeria monocytogenes ATCC 19111 assessed as growth inhibition rate at 25.52 mg/l after 72 hr by spectrophotometry; conditions: ATCC 19111, 72 h, read-out: GI
In short: (§1)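 L. monocytogenes was grown at 30 °C in tryptic soy broth, subcultured for 18 h, and exposed to pure volatile compounds (>95% purity). Growth was followed by Bioscreen C optical density every 24 h for 72 h against a 10% Tween 80 control.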

Staphylococcus aureus [2] = assay: Antimicrobial activity against Staphylococcus aureus ATCC 25923 assessed as growth inhibition rate at 678.64 mg/l after 72 hr by spectrophotometry; conditions: ATCC 25923, 72 h, read-out: GI
Salmonella typhimurium [3] = assay: Antimicrobial activity against Salmonella enterica subsp. enterica serovar Typhimurium ATCC 14028 assessed as growth inhibition rate at 678.64 mg/l after 72 hr by spectrophotometry; conditions: ATCC 14028, 72 h, read-out: GI
Bacillus cereus [4] = assay: Antimicrobial activity against Bacillus cereus ATCC 11778 assessed as growth inhibition rate at 67.88 mg/l after 72 hr by spectrophotometry; conditions: ATCC 11778, 72 h, read-out: GI
In short: (§2)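 Pure volatile compounds (purity >95%; one at 90%) were tested against B. cereus ATCC 11778. The strain was grown at 30 °C in nutrient broth for 24 h, then subcultured for 18 h. Optical density was read in a Bioscreen C every 24 h for 72 h, with 10% Tween 80 as the control.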

Escherichia coli [5] = assay: Antimicrobial activity against Escherichia coli O157:H7 ATCC 43894 assessed as growth inhibition rate at 67.88 mg/l after 72 hr by spectrophotometry; conditions: O157:H7 ATCC 43894, 72 h, read-out: GI
In short: (§3)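 Authentic volatiles (>95% purity; 2,4-heptadienal 90%) tested against 18 h subcultures. Growth media: E. coli O157:H7 and S. aureus in tryptic soy broth at 37 °C; L. monocytogenes in tryptic soy broth at 30 °C; V. parahaemolyticus in tryptic soy broth + 3% NaCl at 37 °C; S. typhimurium in nutrient broth at 30 °C. Bioscreen C OD every 24 h for 72 h versus 10% Tween 80 control.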

Staphylococcus aureus [6] = assay: Antimicrobial activity against Staphylococcus aureus ATCC 25923 assessed as growth inhibition rate at 67.88 mg/l after 72 hr by spectrophotometry; conditions: ATCC 25923, 72 h, read-out: GI
Escherichia coli [7] = assay: Antimicrobial activity against Escherichia coli O157:H7 ATCC 43894 assessed as growth inhibition rate at 678.64 mg/l after 72 hr by spectrophotometry; conditions: O157:H7 ATCC 43894, 72 h, read-out: GI; in short: as §3
Bacillus cereus [8] = assay: Antimicrobial activity against Bacillus cereus ATCC 11778 assessed as growth inhibition rate at 25.52 mg/l after 72 hr by spectrophotometry; conditions: ATCC 11778, 72 h, read-out: GI; in short: as §2
Salmonella typhimurium [9] = assay: Antimicrobial activity against Salmonella enterica subsp. enterica serovar Typhimurium ATCC 14028 assessed as growth inhibition rate at 25.52 mg/l after 72 hr by spectrophotometry; conditions: ATCC 14028, 72 h, read-out: GI
In short: (§4)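 Salmonella Typhimurium ATCC 14028 grown in nutrient broth at 30 °C, precultured 24 h, then subcultured 1:100 for 18 h before testing. Single volatile compounds (>95% pure) were added. OD was read every 24 h over 72 h in a Bioscreen C, with 10% Tween 80 as the comparison control.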

Staphylococcus aureus [10] = assay: Antimicrobial activity against Staphylococcus aureus ATCC 25923 assessed as growth inhibition rate at 339.32 mg/l after 72 hr by spectrophotometry; conditions: ATCC 25923, 72 h, read-out: GI
Bacillus cereus [11] = assay: Antimicrobial activity against Bacillus cereus ATCC 11778 assessed as growth inhibition rate at 339.32 mg/l after 72 hr by spectrophotometry; conditions: ATCC 11778, 72 h, read-out: GI; in short: as §2
Listeria monocytogenes [12] = assay: Antimicrobial activity against Listeria monocytogenes ATCC 19111 assessed as growth inhibition rate at 678.64 mg/l after 72 hr by spectrophotometry; conditions: ATCC 19111, 72 h, read-out: GI
In short: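 Pure volatile compounds (>95% purity) tested on Listeria monocytogenes ATCC 19111 in tryptic soy broth at 30 °C. Inoculum: 24 h culture subcultured (0.1 mL into 9.9 mL broth) and grown 18 h. Growth followed by Bioscreen C optical density every 24 h for 72 h against a 10% Tween 80 control.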

Escherichia coli [13] = assay: Antimicrobial activity against Escherichia coli O157:H7 ATCC 43894 assessed as growth inhibition rate at 339.32 mg/l after 72 hr by spectrophotometry; conditions: O157:H7 ATCC 43894, 72 h, read-out: GI
Vibrio parahaemolyticus [14] = assay: Antimicrobial activity against Vibrio parahaemolyticus ATCC 33844 assessed as growth inhibition rate at 12.48 mg/l after 72 hr by spectrophotometry; conditions: ATCC 33844, 72 h, read-out: GI
Escherichia coli [15] = assay: Antimicrobial activity against Escherichia coli O157:H7 ATCC 43894 assessed as growth inhibition rate at 12.48 mg/l after 72 hr by spectrophotometry; conditions: O157:H7 ATCC 43894, 72 h, read-out: GI
Listeria monocytogenes [16] = assay: Antimicrobial activity against Listeria monocytogenes ATCC 19111 assessed as growth inhibition rate at 135.68 mg/l after 72 hr by spectrophotometry; conditions: ATCC 19111, 72 h, read-out: GI; in short: as §1
Escherichia coli [17] = assay: Antimicrobial activity against Escherichia coli O157:H7 ATCC 43894 assessed as growth inhibition rate at 135.68 mg/l after 72 hr by spectrophotometry; conditions: O157:H7 ATCC 43894, 72 h, read-out: GI
Bacillus cereus [18] = assay: Antimicrobial activity against Bacillus cereus ATCC 11778 assessed as growth inhibition rate at 135.68 mg/l after 72 hr by spectrophotometry; conditions: ATCC 11778, 72 h, read-out: GI; in short: as §2
Vibrio parahaemolyticus [19] = assay: Antimicrobial activity against Vibrio parahaemolyticus ATCC 33844 assessed as growth inhibition rate at 25.52 mg/l after 72 hr by spectrophotometry; conditions: ATCC 33844, 72 h, read-out: GI
Salmonella typhimurium [20] = assay: Antimicrobial activity against Salmonella enterica subsp. enterica serovar Typhimurium ATCC 14028 assessed as growth inhibition rate at 135.68 mg/l after 72 hr by spectrophotometry; conditions: ATCC 14028, 72 h, read-out: GI; in short: as §4
Listeria monocytogenes [21] = assay: Antimicrobial activity against Listeria monocytogenes ATCC 19111 assessed as growth inhibition rate at 67.88 mg/l after 72 hr by spectrophotometry; conditions: ATCC 19111, 72 h, read-out: GI; in short: as §1
Staphylococcus aureus [22] = assay: Antimicrobial activity against Staphylococcus aureus ATCC 25923 assessed as growth inhibition rate at 12.48 mg/l after 72 hr by spectrophotometry; conditions: ATCC 25923, 72 h, read-out: GI
Vibrio parahaemolyticus [23] = assay: Antimicrobial activity against Vibrio parahaemolyticus ATCC 33844 assessed as growth inhibition rate at 135.68 mg/l after 72 hr by spectrophotometry; conditions: ATCC 33844, 72 h, read-out: GI
Listeria monocytogenes [24] = assay: Antimicrobial activity against Listeria monocytogenes ATCC 19111 assessed as growth inhibition rate at 12.48 mg/l after 72 hr by spectrophotometry; conditions: ATCC 19111, 72 h, read-out: GI; in short: as §1
Bacillus cereus [25] = assay: Antimicrobial activity against Bacillus cereus ATCC 11778 assessed as growth inhibition rate at 12.48 mg/l after 72 hr by spectrophotometry; conditions: ATCC 11778, 72 h, read-out: GI; in short: as §2
Bacillus cereus [26] = assay: Antimicrobial activity against Bacillus cereus ATCC 11778 assessed as growth inhibition rate at 678.64 mg/l after 72 hr by spectrophotometry; conditions: ATCC 11778, 72 h, read-out: GI; in short: as §2
Salmonella typhimurium [27] = assay: Antimicrobial activity against Salmonella enterica subsp. enterica serovar Typhimurium ATCC 14028 assessed as growth inhibition rate at 12.48 mg/l after 72 hr by spectrophotometry; conditions: ATCC 14028, 72 h, read-out: GI; in short: as §4
Salmonella typhimurium [28] = assay: Antimicrobial activity against Salmonella enterica subsp. enterica serovar Typhimurium ATCC 14028 assessed as growth inhibition rate at 67.88 mg/l after 72 hr by spectrophotometry; conditions: ATCC 14028, 72 h, read-out: GI
Listeria monocytogenes [29] = assay: Antimicrobial activity against Listeria monocytogenes ATCC 19111 assessed as growth inhibition rate at 339.32 mg/l after 72 hr by spectrophotometry; conditions: ATCC 19111, 72 h, read-out: GI; in short: as §1
Vibrio parahaemolyticus [30] = assay: Antimicrobial activity against Vibrio parahaemolyticus ATCC 33844 assessed as growth inhibition rate at 339.32 mg/l after 72 hr by spectrophotometry; conditions: ATCC 33844, 72 h, read-out: GI
Salmonella typhimurium [31] = assay: Antimicrobial activity against Salmonella enterica subsp. enterica serovar Typhimurium ATCC 14028 assessed as growth inhibition rate at 339.32 mg/l after 72 hr by spectrophotometry; conditions: ATCC 14028, 72 h, read-out: GI; in short: as §4
Staphylococcus aureus [32] = assay: Antimicrobial activity against Staphylococcus aureus ATCC 25923 assessed as growth inhibition rate at 135.68 mg/l after 72 hr by spectrophotometry; conditions: ATCC 25923, 72 h, read-out: GI
Staphylococcus aureus [33] = assay: Antimicrobial activity against Staphylococcus aureus ATCC 25923 assessed as growth inhibition rate at 25.52 mg/l after 72 hr by spectrophotometry; conditions: ATCC 25923, 72 h, read-out: GI
Escherichia coli [34] = assay: Antimicrobial activity against Escherichia coli O157:H7 ATCC 43894 assessed as growth inhibition rate at 25.52 mg/l after 72 hr by spectrophotometry; conditions: O157:H7 ATCC 43894, 72 h, read-out: GI
Vibrio parahaemolyticus [35] = assay: Antimicrobial activity against Vibrio parahaemolyticus ATCC 33844 assessed as growth inhibition rate at 67.88 mg/l after 72 hr by spectrophotometry; conditions: ATCC 33844, 72 h, read-out: GI
Vibrio parahaemolyticus [36] = assay: Antimicrobial activity against Vibrio parahaemolyticus ATCC 33844 assessed as growth inhibition rate at 678.64 mg/l after 72 hr by spectrophotometry; conditions: ATCC 33844, 72 h, read-out: GI

For `C=C[C@H](O)CCCCC`, the inhibition of growth at 25.52 µg/mL (Listeria monocytogenes [1]) was 6.7%, the inhibition of growth at 678.64 µg/mL (Staphylococcus aureus [2]) was 80.6% and the inhibition of growth at 678.64 µg/mL (Salmonella typhimurium [3]) was 98.4%. It also gave an inhibition of growth at 67.88 µg/mL (Bacillus cereus [4]) of 4.2%, an inhibition of growth at 67.88 µg/mL (Escherichia coli [5]) of 7.9% and an inhibition of growth at 67.88 µg/mL (Staphylococcus aureus [6]) of 5.7%. It also gave an inhibition of growth at 678.64 µg/mL (Escherichia coli [7]) of 96.5%, an inhibition of growth at 25.52 µg/mL (Bacillus cereus [8]) of 0% and an inhibition of growth at 25.52 µg/mL (Salmonella typhimurium [9]) of 16.7%. It also gave an inhibition of growth at 339.32 µg/mL (Staphylococcus aureus [10]) of 50.2%, an inhibition of growth at 339.32 µg/mL (Bacillus cereus [11]) of 54.6% and an inhibition of growth at 678.64 µg/mL (Listeria monocytogenes [12]) of 39.8%. The inhibition of growth at 339.32 µg/mL (Escherichia coli [13]) was 87.2%, the inhibition of growth at 12.48 µg/mL (Vibrio parahaemolyticus [14]) was 11.1% and the inhibition of growth at 12.48 µg/mL (Escherichia coli [15]) was 8.3%. The inhibition of growth at 135.68 µg/mL (Listeria monocytogenes [16]) was 8.2%, the inhibition of growth at 135.68 µg/mL (Escherichia coli [17]) was 8.9% and the inhibition of growth at 135.68 µg/mL (Bacillus cereus [18]) was 7.6%. For the same molecule, the inhibition of growth at 25.52 µg/mL (Vibrio parahaemolyticus [19]) was 14.3%, the inhibition of growth at 135.68 µg/mL (Salmonella typhimurium [20]) was 25.4% and the inhibition of growth at 67.88 µg/mL (Listeria monocytogenes [21]) was 5%. It also gave an inhibition of growth at 12.48 µg/mL (Staphylococcus aureus [22]) of 3.6%, an inhibition of growth at 135.68 µg/mL (Vibrio parahaemolyticus [23]) of 21.5% and an inhibition of growth at 12.48 µg/mL (Listeria monocytogenes [24]) of 5.4%. For the same molecule, the inhibition of growth at 12.48 µg/mL (Bacillus cereus [25]) was 0%, the inhibition of growth at 678.64 µg/mL (Bacillus cereus [26]) was 90.8% and the inhibition of growth at 12.48 µg/mL (Salmonella typhimurium [27]) was 18.2%. For the same molecule, the inhibition of growth at 67.88 µg/mL (Salmonella typhimurium [28]) was 17.7%, the inhibition of growth at 339.32 µg/mL (Listeria monocytogenes [29]) was 27.3% and the inhibition of growth at 339.32 µg/mL (Vibrio parahaemolyticus [30]) was 90.4%. It also gave an inhibition of growth at 339.32 µg/mL (Salmonella typhimurium [31]) of 79.1%, an inhibition of growth at 135.68 µg/mL (Staphylococcus aureus [32]) of 8.7% and an inhibition of growth at 25.52 µg/mL (Staphylococcus aureus [33]) of 6.6%. It also gave an inhibition of growth at 25.52 µg/mL (Escherichia coli [34]) of 6.3%, an inhibition of growth at 67.88 µg/mL (Vibrio parahaemolyticus [35]) of 13.5% and an inhibition of growth at 678.64 µg/mL (Vibrio parahaemolyticus [36]) of 98.8%.
